Reference: PubChem BioAssay
The source made the active and inactive calls.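 Rule for the calls, unless noted: active = NADPH fluorescence slope more negative than the mean of all samples by about 3 SD, 99.7% confidence; inactive = the rest.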

Assays:
[1] = inhibitors of TNFa-induced NFkB p65 translocation, primary screen, imaging, HUVEC, MLSMR starter and 10KST1 sets (AID 438;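 active = inhibition above 20% together with a positive visual image hit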;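 note: compound added about 3h40 before a 20 min TNFalpha stimulation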;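 for inhibition: signal is the nuclear over cytoplasmic p65 intensity ratio per well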); conditions: HUVEC TNFa-induced p65 nuclear translocation; cell count: measured here: nuclei count (cytotoxicity indicator), at 2.08 µM; inhibition: at 2 µM, stronger effect = higher value, 0% TNFa-plus-vehicle, 100% no-TNFa wells
[2] = endothelial E-selectin expression blockers – imaging, HUVEC, immunofluorescence, MLSMR starter and 10KST1 sets, primary screen (AID 487;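 active = visually confirmed hit in the image check and inhibition above 20%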;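 for inhibition: signal is fraction of cell area covered by stained E-selectin grains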;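 for nuclei count: 100% = median nuclei count of all wells on the same plate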); conditions: HUVEC TNFalpha-induced E-selectin immunofluorescence imaging, at 2 µM; inhibition: stronger effect = higher value; nuclei count: measured here: cell number, toxicity
[3] = Primary imaging screen for DUSP6 inhibitors that restore phospho-Erk in transfected HeLa cells, chemical complementation (AID 609;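 active = compounds giving at least 50% inhibition in the cell-based MKP-3 phosphatase rescue imaging test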;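 for inhibition: phospho-Erk level distribution per well compared with pooled transfected vehicle control wells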); conditions: HeLa MKP-3 transfected, phospho-Erk imaging KS statistic, at 10 µM, cells stimulated with TPA for 15 min
[4] = target: Dual specificity protein phosphatase 6 (Homo sapiens) (UniProt Q16828); experiment: as above; conditions: HeLa MKP-3 transfected, phospho-Erk imaging KS statistic; at 10 µM; stronger effect = higher value; cells stimulated with TPA for 15 min
Sequence of Dual specificity protein phosphatase 6 (Homo sapiens) (Q16828 whole entry, looked up): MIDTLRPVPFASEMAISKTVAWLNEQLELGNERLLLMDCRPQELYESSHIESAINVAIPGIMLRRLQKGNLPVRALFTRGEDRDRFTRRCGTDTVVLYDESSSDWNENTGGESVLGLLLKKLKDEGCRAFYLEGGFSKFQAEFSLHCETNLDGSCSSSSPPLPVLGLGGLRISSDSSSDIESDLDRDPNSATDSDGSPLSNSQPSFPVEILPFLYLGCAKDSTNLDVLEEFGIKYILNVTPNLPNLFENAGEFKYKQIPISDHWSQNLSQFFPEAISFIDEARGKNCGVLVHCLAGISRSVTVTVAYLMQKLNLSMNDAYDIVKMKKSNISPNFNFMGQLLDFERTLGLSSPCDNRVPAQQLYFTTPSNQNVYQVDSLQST

[5] = target: Voltage-gated potassium channel subunit beta-2 (Rattus norvegicus) (UniProt P62483); experiment: inhibitors of rat Kvbeta2 reductase activity – biochemical, NADPH fluorescence, primary screen (AID 622;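 active = fluorescence slope higher than the sample average by over 3 SD, cut at about -0.22 in these data, passing the limit was not always enough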;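 note: slope of raw intensity against log time taken from 70 to 1610 s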); conditions: recombinant KvBeta, 4-cyanobenzaldehyde reduction, at 10 µM, stronger effect = higher value
Sequence of Voltage-gated potassium channel subunit beta-2 (Rattus norvegicus) (P62483 whole entry, looked up): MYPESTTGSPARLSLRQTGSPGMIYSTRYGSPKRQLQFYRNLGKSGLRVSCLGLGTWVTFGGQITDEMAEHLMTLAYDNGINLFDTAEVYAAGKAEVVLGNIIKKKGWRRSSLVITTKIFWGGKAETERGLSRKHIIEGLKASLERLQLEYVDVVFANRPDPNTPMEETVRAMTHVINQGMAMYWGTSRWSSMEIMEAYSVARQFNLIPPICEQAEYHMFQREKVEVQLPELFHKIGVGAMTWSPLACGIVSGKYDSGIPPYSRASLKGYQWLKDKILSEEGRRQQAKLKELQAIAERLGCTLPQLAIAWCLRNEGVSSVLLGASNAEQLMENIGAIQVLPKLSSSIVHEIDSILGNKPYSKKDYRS

[6] = target: Voltage-gated potassium channel subunit beta-2 (Rattus norvegicus) (UniProt P62483); experiment: enhancers of rat Kvbeta2 NADPH turnover – biochemical, NADPH fluorescence, primary screen (AID 623); conditions: Recombinant KvBeta, NADPH fluorescence decrease slope, 10 min; at 10 µM; stronger effect = lower value;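 note: fluorescence intensity change per second fitted from 20 to 320 s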
[7] = target: Alpha-2C adrenergic receptor (Homo sapiens) (UniProt P18825); experiment: compounds altering alpha2C-coupled GIRK flux – cell-based, HEK293 alpha2C/GIRK1/2, thallium flux, primary screen (AID 624;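 active = fluorescence slope after compound addition differing from the mean of all screened samples at 99.7% confidence, in either direction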;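 note: slope of fluorescence ratio to pre-addition baseline per second over 15 to 24 s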); conditions: thallium flux BTC fluorescence, at 10 µM, actives lie on both sides
Sequence of Alpha-2C adrenergic receptor (Homo sapiens) (P18825 whole entry, looked up): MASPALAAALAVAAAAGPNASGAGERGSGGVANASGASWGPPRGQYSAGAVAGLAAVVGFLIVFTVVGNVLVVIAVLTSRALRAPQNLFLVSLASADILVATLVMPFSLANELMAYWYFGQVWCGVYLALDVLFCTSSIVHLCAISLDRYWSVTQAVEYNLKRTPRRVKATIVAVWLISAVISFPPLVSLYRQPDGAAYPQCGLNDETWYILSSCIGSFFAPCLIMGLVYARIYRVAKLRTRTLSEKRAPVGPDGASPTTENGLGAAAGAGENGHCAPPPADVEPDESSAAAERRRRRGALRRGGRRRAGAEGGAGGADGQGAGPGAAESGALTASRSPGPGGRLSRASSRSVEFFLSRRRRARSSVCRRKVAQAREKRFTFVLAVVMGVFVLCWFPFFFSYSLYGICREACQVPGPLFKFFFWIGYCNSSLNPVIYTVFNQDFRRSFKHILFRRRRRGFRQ

[8] = inhibitors of larval lipid processing in zebrafish, primary screen, whole organism, PED6 fluorescence, gall bladder and intestine (AID 686;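 active = a full or partial loss of lipid-probe fluorescence in the fish gall bladder, intestine or both, judged by eye; inactive = no fluorescence loss, or compound toxic to the fish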;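 note: larvae 5 to 7 days old with five fish per well; signal comes from phospholipase A2 cleavage of quenched PED6 carried via bile; overnight exposure to compound and PED6 before scoring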); conditions: Zebrafish larvae PED6 lipid processing, fluorescence scoring; screened at 20 µM (by protocol)
Procedure, shortened: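 System: live zebrafish larvae aged 5-7 days, whole organism; measure: graded gall bladder and intestinal fluorescence inhibition per well; incubation: overnight exposure; reagent: ingested quenched lipid PED6 at 100 nM; signal: By-eye fluorescence microscopy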

[9] = loss of swimming-algae plug formation – whole organism, Chlamydomonas reinhardtii, WT vs cilia-less mutant, absorbance, 96-well, primary screen (AID 463189;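 active = inhibition at or above 50% relative to wild type and mutant plate controls; inactive = inhibition below 50%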;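 note: 0% = wild type cc124 cells in DMSO and 100% = ciliumless bld1 mutant cells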); conditions: Chlamydomonas reinhardtii gravitaxis, OD600 absorbance, 2 days; at 10 µM; stronger effect = higher value
[10] = measured here: cell density z-score
[11] = measured here: nuclear c-Myc green intensity z-score
[12] = measured here: nuclear pErk red intensity z-score, stronger effect = higher value

| Structure (SMILES) | cell count [1] | inhibition [1] | inhibition [2] | nuclei count [2] | z-score [3, 10] | z-score [3, 11] | z-score [3, 12] | inhibition [4] | fluorescence slope [5] | NADPH fluorescence slope [6] | slope [7] | outcome [8] | inhibition [9] |
| --- | --- | --- | --- | --- | --- | --- | --- | --- | --- | --- | --- | --- | --- |
| O=C(NC1(C(F)(F)F)C(=O)Nc2c1c(=O)[nH]c(=O)n2-c1ccccc1)c1cccnc1 (stereo unspecified) | 471 | 1.9% (inactive) | -47.1% (inactive) | 106% | -0.151 | -1.59 | 0.837 | 3.5% (inactive) | -0.52 (inactive) | -2.5e-05 (inactive) | 0.00618 (inactive) | inactive | 32% (inactive) |
| S=c1[nH]nc(-c2ccccc2)n1Cc1ccccc1 | 506 | 0% (inactive) | -83.3% (inactive) | 170% | 0.046 | 1.63 | -0.862 | 7.48% (inactive) | -0.391 (inactive) | -9.1e-05 (inactive) | 0.00591 (inactive) | inactive | -5.83% (inactive) |
| O=c1[nH]nc2n1CCCCC2 | 530 | -27.5% (inactive) | -139% (inactive) | 180% | 1.3 | -1.27 | -0.317 | 7.73% (inactive) | -0.501 (inactive) | -0.000113 (inactive) | 0.00508 (inactive) | inactive | 11.3% (inactive) |
| CCCOc1cc(CN2CCCCC2)cc(C(C)=O)c1 | 662 | -7.2% (inactive) | -40.5% (inactive) | 182% | 0.934 | -0.767 | 0.549 | 15.1% (inactive) | -0.493 (inactive) | -6.5e-05 (inactive) | 0.00496 (inactive) | inactive | 3.11% (inactive) |
| CCn1c(-c2ccco2)n[nH]c1=S | 428 | -12.3% (inactive) | -47.8% (inactive) | 92.3% | 0.73 | 0.522 | -1.57 | 22.3% (inactive) | -0.542 (inactive) | -2.6e-05 (inactive) | 0.00489 (inactive) | inactive | 19.9% (inactive) |
| Cc1cc(Cl)ccc1OCC(=O)OC(C)C(=O)N(C)C (stereo unspecified) | 356 | -24% (inactive) | -194% (inactive) | 168% | 1.09 | 0.169 | -0.845 | 5.26% (inactive) | -0.439 (inactive) | -0.000171 (inactive) | 0.00631 (inactive) | inactive | 7.97% (inactive) |
| CN1C(=O)CC(N2CCN(c3ccc(Cl)c(Cl)c3)CC2)C1=O (stereo unspecified) | 379 | -3.9% (inactive) | -80.8% (inactive) | 94.7% | -1.07 | 0.418 | -1.7 | 5.65% (inactive) | -0.541 (inactive) | -7.5e-05 (inactive) | 0.00484 (inactive) | inactive | 0.241% (inactive) |
| COC(=O)CN1C2(C#N)CCCCC2CC2CCCCC21C#N (stereo unspecified) | 420 | -8.8% (inactive) | -128% (inactive) | 153% | -0.336 | -0.947 | -0.0966 | 3.66% (inactive) | -0.504 (inactive) | -9.5e-05 (inactive) | 0.00451 (inactive) | inactive | 45.5% (inactive) |
| Brc1ccc(-c2cnc3n2CCCC3)cc1 | 363 | -4.2% (inactive) | -15.9% (inactive) | 108% | 0.187 | 2.77 | -1.27 | 5.65% (inactive) | -0.46 (inactive) | -0.000301 (inactive) | 0.00468 (inactive) | inactive | 142% (active) |
| COc1ccc(-c2nnc3sc(COc4ccccc4)nn23)cc1 | 645 | -8.4% (inactive) | -95.8% (inactive) | 154% | -0.369 | -0.469 | -1.07 | 4.72% (inactive) | -0.445 (inactive) | -0.000151 (inactive) | 0.00767 (inactive) | inactive | 150% (active) |
| Cc1ccc2c(c1)[C@@H]1CN(C)CC[C@@H]1N2S(=O)(=O)c1ccc(F)cc1 | 507 | -8.3% (inactive) | -69% (inactive) | 199% | -0.629 | -0.478 | -0.18 | -8.27% (inactive) | -0.324 (inactive) | -2.1e-06 (inactive) | 0.00411 (inactive) | inactive | 10.5% (inactive) |
| CCOC(=O)CC1=NC(=O)CS1 | 636 | -20.6% (inactive) | -40.7% (inactive) | 179% | -0.153 | -1.04 | 1.51 | -5.62% (inactive) | -0.455 (inactive) | -5.7e-05 (inactive) | 0.00579 (inactive) | inactive | 11.6% (inactive) |
| Cn1c2c(c(=O)n(C)c1=O)C(NC(=O)c1cccs1)(C(F)(F)F)C(=O)N2 (stereo unspecified) | 497 | 3.5% (inactive) | -80.8% (inactive) | 147% | 1.78 | -0.706 | -0.81 | 8.76% (inactive) | -0.537 (inactive) | -9.1e-06 (inactive) | 0.00621 (inactive) | inactive | 24.7% (inactive) |
| CN1C(=O)NC(NC(=O)c2ccco2)(C(F)(F)F)C1=O (stereo unspecified) | 489 | -3.4% (inactive) | -78% (inactive) | 116% | -0.0785 | -0.489 | 0.527 | 3.5% (inactive) | -0.504 (inactive) | -6e-05 (inactive) | 0.00753 (inactive) | inactive | -10.1% (inactive) |
| O=C(CNC1C(=O)Nc2ccccc21)Sc1ccccc1 (stereo unspecified) | 636 | -12.1% (inactive) | -63.1% (inactive) | 118% | 1.09 | -0.106 | -0.738 | 14.4% (inactive) | -0.383 (inactive) | -1.8e-06 (inactive) | 0.00502 (inactive) | inactive | -11.8% (inactive) |
| CCOC(=O)CC1=C(C(=O)OCC)C(c2cc(OC)c(OC)cc2OC)C(C#N)=C(N)O1 (stereo unspecified) | 433 | -10% (inactive) | -66.1% (inactive) | 106% | 1.93 | -1.51 | -0.137 | -8.27% (inactive) | -0.345 (inactive) | 6.8e-06 (inactive) | 0.00515 (inactive) | inactive | 15.6% (inactive) |
| COC(=O)c1cc(OC)c(OC)cc1N | 358 | -11.5% (inactive) | 9.3% (inactive) | 135% | 0.282 | 0.254 | 0.0446 | -12.3% (inactive) | -0.385 (inactive) | -0.000132 (inactive) | 0.00592 (inactive) | inactive | -2.54% (inactive) |
| O=C(NCCN1CCOCC1)c1cc2n(n1)C(C(F)(F)F)CC(c1ccc(F)cc1)N2 (stereo unspecified) | 341 | -2.3% (inactive) | -22.1% (inactive) | 104% | -1.73 | 1.46 | -0.339 | 7.48% (inactive) | -0.529 (inactive) | -9.5e-05 (inactive) | 0.00574 (inactive) | inactive | -15.3% (inactive) |
| COc1ccc(OC)c(C2C(C(=O)c3ccco3)=C(O)C(=O)N2CCCN2CCOCC2)c1 (stereo unspecified) | 546 | -4.5% (inactive) | -85% (inactive) | 159% | -1.04 | 0.589 | -0.634 | -0.674% (inactive) | -0.495 (inactive) | -3.6e-05 (inactive) | 0.0072 (inactive) | inactive | 2.93% (inactive) |
| CCCc1cc(C(=O)Cc2ccc(F)cc2)c(O)cc1O | 563 | -8.9% (inactive) | -180% (inactive) | 128% | 0.0278 | -0.762 | -1.21 | 19.8% (inactive) | -0.507 (inactive) | -3.4e-06 (inactive) | 0.00499 (inactive) | inactive | 74.4% (active) |
| N#Cc1c(SCC(=O)O)nc(N2CCCCC2)c2c1CCCC2 | 555 | 7.3% (inactive) | -50% (inactive) | 123% | 0.186 | -1.79 | 0.996 | 16.8% (inactive) | -0.535 (inactive) | -4.5e-05 (inactive) | 0.00499 (inactive) | inactive | 6.88% (inactive) |
| CCOC(=O)c1cnc(SC2CC(=O)N(c3cccc(OC)c3)C2=O)nc1N (stereo unspecified) | 591 | -4.7% (inactive) | -23.7% (inactive) | 155% | 0.0661 | -0.104 | -0.161 | -8.76% (inactive) | -0.317 (inactive) | -9.7e-06 (inactive) | 0.00504 (inactive) | inactive | -8.83% (inactive) |
| COC(=O)Cn1cc(C(=O)OC)cc(Br)c1=O | 507 | -0.8% (inactive) | -135% (inactive) | 136% | 0.966 | 0.177 | 0.211 | -8.76% (inactive) | -0.539 (inactive) | -3.3e-05 (inactive) | 0.00509 (inactive) | inactive | -6.78% (inactive) |
| COc1cccc(-c2nc(NCC3CCCO3)c3ccccc3n2)c1O (stereo unspecified) | 553 | -3.3% (inactive) | -74.2% (inactive) | 131% | -1.22 | 0.707 | 0.124 | 1.6e-07% (inactive) | -0.34 (inactive) | -2.8e-05 (inactive) | 0.00373 (inactive) | inactive | 55.5% (active) |
| Cc1nc(N2CCN(Cc3ccccc3)CC2)c(C#N)c2c1COC(C)(C)C2 | 686 | -5.4% (inactive) | -178% (inactive) | 195% | 0.66 | -1.21 | 0.193 | 3.66% (inactive) | -0.487 (inactive) | -0.000123 (inactive) | 0.00373 (inactive) | inactive | -5.61% (inactive) |
| Cc1c(Cl)c(C(F)(F)F)nn1CC(=O)N1CCSCC1 | 511 | -3.6% (inactive) | -110% (inactive) | 152% | -0.563 | -0.304 | 1.29 | -9.7% (inactive) | -0.555 (inactive) | -4.7e-05 (inactive) | 0.00531 (inactive) | inactive | -2.53% (inactive) |
| CCOC(=O)c1cc2c(=O)n3cccc(C)c3nc2n(C)c1=N | 622 | -8.8% (inactive) | -51.9% (inactive) | 142% | 1.38 | -1.25 | -0.0406 | 6.04% (inactive) | -0.436 (inactive) | -8.5e-05 (inactive) | 0.00241 (inactive) | inactive | 119% (active) |
